We go through 17 compounds from ChEMBL document CHEMBL1157609, “Discovery of vaniprevir (MK-7009), a macrocyclic hepatitis C virus NS3/4a protease inhibitor” (J Med Chem, 2010).

For series [1], the system named is Hepatitis C virus. The experiment in a line: Antiviral activity against HCV Con1 infected in human HuH7 cells assessed as inhibition of viral replication after 24 hrs by replicon assay in presence of 10% fetal bovine serum. It is filed as functional, organism-based, Hepacivirus hominis. Conditions: Con1, Huh-7, 24 h. The procedure, abridged:
(§1)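 Huh-7 cells stably carrying a bicistronic replicon (1b con1 or 2a JFH) seeded at 20000 cells/well and held 24 h at 37 °C/5% CO2 in DMEM with 10% FBS or 50% NHS. Compound added in DMSO (1% final) for a further 24 h. Cells fixed and permeabilized. Replicon RNA quantified by in situ hybridization of a radiolabeled neomycin-resistance probe (50 °C, 18 h), followed by RNase A treatment.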

The nature of series [2]: Inhibition of HCV1b BK full length NS3/4A protease expressed in Escherichia coli after 1 hr by time-resolved fluorescence assay. The arrangement: species or system Hepatitis C virus (isolate BK). The essentials: (§2)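 Full-length NS3/4A (1b BK or 2a JFH) purified from E. coli. TRF peptide substrate added at 100 nM final. Reaction run 1 h at RT, then quenched with 500 mM MES pH 5.5. Read at ex 340/em 615 nm with 400 μs delay. Ki from a four-parameter fit.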

The nature of series [3]: Drug level in Sprague-Dawley rat liver at 5 mg/kg, po after 4 hrs by LC/MS analysis. Format: ADME, organism-based. The arrangement: dose 5 mg/kg, route oral. Conditions: read-out: Drug uptake. The essentials:
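Rats given a single oral dose as a PEG400 solution (2.0 mL/kg). Liver collected at the terminal time point and homogenized in buffer. Drug extracted liquid-liquid and quantified by LC/MS against standards and QCs.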

The subject of series [4] is Hepatitis C virus. In words: Antiviral activity against HCV Con1 infected in human HuH7 cells assessed as inhibition of viral replication after 24 hrs by replicon assay in presence of 50% normal human serum. To be noted: Con1, Huh-7, 24 h. It is filed as functional, organism-based, Hepacivirus hominis. The procedure, abridged:
as §1

For series [5], the system named is Hepatitis C virus. The experiment in a line: Antiviral activity against HCV JFH-1 infected in human HuH7 cells assessed as inhibition of viral replication after 24 hrs by replicon assay in presence of 10% fetal bovine serum. Format: functional, organism-based, Hepacivirus hominis. To be noted: JFH-1, Huh-7, 24 h. The essentials: as §1
The nature of series [6]: Inhibition of HCV JFH-1 full length NS3/4A protease expressed in Escherichia coli after 1 hr by time-resolved fluorescence assay. The arrangement: species or system Hepatitis C virus JFH-1. The procedure, abridged:
as §2

The nature of series [7]: AUC in chimpanzee at 10 mg/kg, po by LC/MS analysis. Format: ADME, organism-based, Pan troglodytes. The arrangement: dose 10 mg/kg, route oral. To be noted: plasma. The procedure, abridged: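 Two chimpanzees dosed orally by voluntary ingestion in a chocolate milk vehicle (0.67 mL/kg). Blood sampled at multiple times up to 24 h. Plasma analysed by liquid-liquid extraction and LC/MS against standards and QCs. Pharmacokinetic parameters calculated from the concentration data.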

Series [8] is described as follows: Drug level in Beagle dog liver at 5 mg/kg, po after 24 hrs by LC/MS analysis. Format: ADME, organism-based, Canis lupus familiaris. The arrangement: dose 5 mg/kg, route oral. To be noted: read-out: Drug uptake.
Series [9] can be described thus: Drug level in Beagle dog liver at 5 mg/kg, po after 2 hrs by LC/MS analysis. The arrangement: dose 5 mg/kg, route oral. To be noted: read-out: Drug uptake. It is filed as ADME, organism-based, Canis lupus familiaris.
A short description of series [10]: AUC in Beagle dog at 5 mg/kg, po by LC/MS analysis. Format: ADME, organism-based, Canis lupus familiaris. Further details: dose 5 mg/kg, route oral. To be noted: plasma.
Series [11] can be described thus: AUC in monkey at 5 mg/kg, po by LC/MS analysis. It is filed as ADME, organism-based, Macaca mulatta. The arrangement: dose 5 mg/kg, route oral. Conditions: rhesus monkey, plasma.
The nature of series [12]: Drug level in monkey liver at 5 mg/kg, po after 2 hrs by LC/MS analysis. It is filed as ADME, organism-based, Macaca mulatta. The arrangement: dose 5 mg/kg, route oral. To be noted: rhesus monkey, read-out: Drug uptake.
The nature of series [13]: Drug level in Sprague-Dawley rat liver at 5 mg/kg, po after 24 hrs by LC/MS analysis. Format: ADME, organism-based. The arrangement: dose 5 mg/kg, route oral. Conditions: read-out: Drug uptake. The procedure, abridged:
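Single oral dose given as a PEG400 solution (2.0 mL/kg). Liver was collected at the terminal time point, homogenized in buffer, and processed by liquid-liquid extraction. Drug was quantified by LC/MS against standards and QCs.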

pIC50, pKi: −log10 of the molar value.

In the case of `C=C[C@@H]1C[C@]1(NC(=O)[C@@H]1C[C@@H]2CN1C(=O)[C@H](C(C)C)NC(=O)OCCC/C=C/c1cccc3c1CN(C3)C(=O)O2)C(=O)NS(=O)(=O)C1CC1`, the pIC50 was 7.92 in the series on Hepatitis C virus [1] and 7.55 in the series with Hepatitis C virus [4]. This compound also had a negative-log Ki (pKi) in series [2] of 10.40. Also, the concentration at 4 h in [3] was found to be 440 nM.

As to `CC[C@@H]1C[C@]1(NC(=O)[C@@H]1C[C@@H]2CN1C(=O)[C@H](C(C)(C)C)NC(=O)OCCCCCc1cccc3c1CN(C3)C(=O)O2)C(=O)NS(=O)(=O)C1CC1`, the results for the pIC50 in the series on Hepatitis C virus [1], with Hepatitis C virus [5] and in the series with Hepatitis C virus [4] were 8.00, 6.85 and 7.46, respectively. The negative-log Ki (pKi) in [6] was 8.40; in series [2], 9.74. Besides, the concentration at 4 h in series [3] came to 10700 nM.

For the compound `C=C[C@@H]1C[C@]1(NC(=O)[C@@H]1C[C@@H]2CN1C(=O)[C@H](C1(C)CCCCC1)NC(=O)OCCC/C=C/c1cccc3c1CN(C3)C(=O)O2)C(=O)NS(=O)(=O)C1CC1`, the results for the pIC50 with Hepatitis C virus [1] and in the series on Hepatitis C virus [4] were 8.40 and 7.42, respectively. In addition, the negative logarithm of the Ki (pKi) in series [2] was 10.22. Further, the concentration at 4 h in series [3] is 1600 nM.

Take `C=C[C@@H]1C[C@]1(NC(=O)[C@@H]1C[C@@H]2CN1C(=O)[C@H](C(C)(C)C)NC(=O)OCCCCC/C=C/c1cccc3c1CN(C3)C(=O)O2)C(=O)NS(=O)(=O)C1CC1`: the pIC50 in the series on Hepatitis C virus [1] is 8.52; with Hepatitis C virus [4] it was 7.64. This compound also showed a negative-log Ki (pKi) in series [2] of over 10.70. In addition, in series [3], the concentration at 4 h was determined as 140 nM.

For the compound `C=C[C@@H]1C[C@]1(NC(=O)[C@@H]1C[C@@H]2CN1C(=O)[C@H](C(C)(C)C)NC(=O)OCCC/C=C/c1cccc3c1CCN(C3)C(=O)O2)C(=O)NS(=O)(=O)C1CC1`, the pIC50 was 6.14 with Hepatitis C virus [1] and 5.54 with Hepatitis C virus [4]. Besides, the pKi in series [2] is 8.08.

As for `C=C[C@@H]1C[C@]1(NC(=O)[C@@H]1C[C@@H]2CN1C(=O)[C@H](C(C)(C)C)NC(=O)OCC/C=C/c1cccc3c1CN(C3)C(=O)O2)C(=O)NS(=O)(=O)C1CC1`, the negative-log IC50 (pIC50) in the series on Hepatitis C virus [1] is 7.80; in the series with Hepatitis C virus [4], 6.41. The same compound gave a pKi in [2] of 10.00.

For `C=C[C@@H]1C[C@]1(NC(=O)[C@@H]1C[C@@H]2CN1C(=O)[C@H](C(C)(C)C)NC(=O)OCCC/C=C/c1cccc(c1)CN(C)C(=O)O2)C(=O)NS(=O)(=O)C1CC1`, the negative-log IC50 (pIC50) was 7.55 with Hepatitis C virus [1] and 7.38 with Hepatitis C virus [4]. The negative-log Ki (pKi) in series [2] was 9.85. Besides, in series [3], the concentration at 4 h is 450 nM.

For `C=C[C@@H]1C[C@]1(NC(=O)[C@@H]1C[C@@H]2CN1C(=O)[C@H](C(C)(C)C)NC(=O)OCCC/C=C/c1ccccc1CN(C)C(=O)O2)C(=O)NS(=O)(=O)C1CC1`, the pIC50 in the series on Hepatitis C virus [1] is 7.01; with Hepatitis C virus [4], 6.21. For the same compound, the pKi in series [2] is 8.80.

`C=C[C@@H]1C[C@]1(NC(=O)[C@@H]1C[C@@H]2CN1C(=O)[C@H](C(C)(C)C)NC(=O)OCCC/C=C/c1cccc3c1CN(C3)C(=O)O2)C(=O)NS(=O)(=O)C1CC1`: the pIC50 in the series with Hepatitis C virus [1] was 8.15; in the series with Hepatitis C virus [5], 6.82; in the series on Hepatitis C virus [4], 7.49. For the same compound, the negative-log Ki (pKi) in [6] was 8.59; in series [2] it was 10.30. Moreover, in [3], the concentration at 4 h turned out to be 910 nM.

Turning to `C=C[C@@H]1C[C@]1(NC(=O)[C@@H]1C[C@@H]2CN1C(=O)[C@H](C(C)(C)C)NC(=O)OCCC/C=C/c1cccc3c1CN(CC3)C(=O)O2)C(=O)NS(=O)(=O)C1CC1`, the results for the negative logarithm of the IC50 (pIC50) with Hepatitis C virus [1] and in the series on Hepatitis C virus [4] were 7.59 and 6.85, respectively. For the same compound, the negative logarithm of the Ki (pKi) in series [2] is 9.82. The concentration at 4 h in series [3] worked out at 3500 nM.

For the compound `C=C[C@@H]1C[C@]1(NC(=O)[C@@H]1C[C@@H]2CN1C(=O)[C@H](C1CCCCC1)NC(=O)OCCC/C=C/c1cccc3c1CN(C3)C(=O)O2)C(=O)NS(=O)(=O)C1CC1`, the negative-log IC50 (pIC50) is 8.52 in the series with Hepatitis C virus [1] and 7.62 with Hepatitis C virus [4]. For the same compound, in series [2], the pKi is 10.70. The concentration at 4 h in series [3] amounted to 2800 nM.

Turning to `C=C[C@@H]1C[C@]1(NC(=O)[C@@H]1C[C@@H]2CN1C(=O)[C@H](CCCC)NC(=O)OCCC/C=C/c1cccc3c1CN(C3)C(=O)O2)C(=O)NS(=O)(=O)C1CC1`, the results for the pIC50 in the series on Hepatitis C virus [1] and in the series with Hepatitis C virus [4] were 8.22 and 7.59, respectively. In [2], this compound gave a pKi of 10.30. Further, the concentration at 4 h in [3] came to 460 nM.

For `C=C[C@@H]1C[C@]1(NC(=O)[C@@H]1C[C@@H]2CN1C(=O)[C@H](C1CCCC1)NC(=O)OCCC/C=C/c1cccc3c1CN(C3)C(=O)O2)C(=O)NS(=O)(=O)C1CC1`, the negative-log IC50 (pIC50) with Hepatitis C virus [1] is 8.40; with Hepatitis C virus [4] it was 7.64. In series [2], this compound gave a pKi of 10.40.

Turning to `C=C[C@@H]1C[C@]1(NC(=O)[C@@H]1C[C@@H]2CN1C(=O)[C@H](C(C)(C)C)NC(=O)OCCCC/C=C/c1cccc3c1CN(C3)C(=O)O2)C(=O)NS(=O)(=O)C1CC1`, the negative logarithm of the IC50 (pIC50) is 8.30 in the series on Hepatitis C virus [1] and 7.72 with Hepatitis C virus [4]. Also, in [2], the pKi is 10.52. Further, in series [3], the concentration at 4 h was determined as 230 nM.

As for `C=C[C@@H]1C[C@]1(NC(=O)[C@@H]1C[C@@H]2CN1C(=O)[C@H](C(C)(C)C)NC(=O)OCCCCCc1cccc3c1CN(C3)C(=O)O2)C(=O)NS(=O)(=O)C1CC1`, the negative logarithm of the IC50 (pIC50) in the series on Hepatitis C virus [1] was 8.15; with Hepatitis C virus [5] it was 7.18; with Hepatitis C virus [4], 7.57. In addition, the pKi in series [6] is 9.05; in [2], 10.40. In addition, the concentration at 4 h in series [3] worked out at 520 nM.

For `CC[C@@H]1C[C@]1(NC(=O)[C@@H]1C[C@@H]2CN1C(=O)[C@H](C(C)(C)C)NC(=O)OCCC/C=C/c1cccc3c1CN(C3)C(=O)O2)C(=O)NS(=O)(=O)C1CC1`, the results for the negative logarithm of the IC50 (pIC50) in the series with Hepatitis C virus [1], in the series on Hepatitis C virus [5] and in the series with Hepatitis C virus [4] were 7.54, 6.14 and 6.96, respectively. For the same compound, the pKi in [6] is 7.72; in series [2] it was 9.35. For the same compound, the concentration at 4 h in series [3] was determined as 3800 nM.

Regarding `CC[C@@H]1C[C@]1(NC(=O)[C@@H]1C[C@@H]2CN1C(=O)[C@H](C(C)(C)C)NC(=O)OCC(C)(C)CCCCc1cccc3c1CN(C3)C(=O)O2)C(=O)NS(=O)(=O)C1CC1` [VANIPREVIR], the pIC50 is 8.52 in the series with Hepatitis C virus [1], 8.05 in the series with Hepatitis C virus [5] and 7.72 with Hepatitis C virus [4]. Besides, the area under the curve (AUC) in [7] came out at 5.2 µM·h; in series [10], 1.2 µM·h; in [11], 0.05 µM·h. In addition, the pKi is 9.05 in [6] and 10.30 in series [2]. Moreover, the concentration at 4 h in [3] was 9900 nM. Also, the concentration at 24 h in series [8] worked out at 500 nM; in [13], 400 nM. In addition, the results for the concentration at 2 h in series [9] and in [12] were 34000 nM and 3000 nM, respectively.
